From ChEMBL document CHEMBL3045579, “Herbicidal activity of cineole derivatives” (2010)
Active and inactive are the calls of the source. The rule behind the calls is not given here.

Legend:
Assay type in all cases: functional
Radish [1] = experiment: Pre-emergence herbicidal activity against Raphanus sativus var.Long scarlet (radish) seeds assessed as concentration required to suppress shoot growth at 25 degC after 72 hr by laboratory-based agar medium bioassay
Radish [2] = experiment: Pre-emergence herbicidal activity against Raphanus sativus var.Long scarlet (radish) seeds assessed as seed germination at 0.1 mol/l at 25 degC after 72 hr by laboratory-based agar medium bioassay relative to control
Method in brief: (§1)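 Solutions tested at 1 to 1 × 10^-4 mol L^-1. 10 seeds/dish, 5 randomized replicate dishes angled ~70°. Incubated 72 h at 25 °C in light. Solvent and no-solvent controls. Germination, root length and shoot length recorded.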

Radish [3] = experiment: Pre-emergence herbicidal activity against Raphanus sativus var.Long scarlet (radish) seeds assessed as shoot length at 0.1 mol/l at 25 degC after 72 hr by laboratory-based agar medium bioassay relative to control; method in brief: as §1
Lolium rigidum [4] = experiment: Pre-emergence herbicidal activity against Lolium rigidum seeds assessed as concentration required to suppress seed germination at 25 degC after 72 hr by laboratory-based agar medium bioassay
Radish [5] = experiment: Pre-emergence herbicidal activity against Raphanus sativus var.Long scarlet (radish) seeds assessed as shoot length at 0.1 mol/l at 25 degC after 72 hr by laboratory-based agar medium bioassay relative to 1,8-Cineole
Method in brief: (§2)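 Agar-plate assay as above: compound in organic solvent evaporated onto Ca/B water agar, 10 seeds × 5 dishes, 72 h at 25 °C in light. Germination, root length or shoot length at 0.1 mol L^-1 expressed relative to 1,8-cineole.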

Radish [6] = experiment: Pre-emergence herbicidal activity against Raphanus sativus var.Long scarlet (radish) seeds assessed as root length at 0.1 mol/l at 25 degC after 72 hr by laboratory-based agar medium bioassay relative to control; method in brief: as §1
Radish [7] = experiment: Pre-emergence herbicidal activity against Raphanus sativus var.Long scarlet (radish) seeds assessed as concentration required to suppress seed germination at 25 degC after 72 hr by laboratory-based agar medium bioassay
Radish [8] = experiment: Pre-emergence herbicidal activity against Raphanus sativus var.Long scarlet (radish) seeds assessed as root length at 0.1 mol/l at 25 degC after 72 hr by laboratory-based agar medium bioassay relative to 1,8-Cineole; method in brief: as §2
Radish [9] = experiment: Pre-emergence herbicidal activity against Raphanus sativus var.Long scarlet (radish) seeds assessed as concentration required to suppress root growth at 25 degC after 72 hr by laboratory-based agar medium bioassay
Lolium rigidum [10] = experiment: Pre-emergence herbicidal activity against Lolium rigidum seeds assessed as concentration required to suppress root growth at 25 degC after 72 hr by laboratory-based agar medium bioassay
Radish [11] = experiment: Pre-emergence herbicidal activity against Raphanus sativus var.Long scarlet (radish) seeds assessed as seed germination at 0.1 mol/l at 25 degC after 72 hr by laboratory-based agar medium bioassay relative to 1,8-Cineole; method in brief: as §2
Lolium rigidum [12] = experiment: Pre-emergence herbicidal activity against Lolium rigidum seeds assessed as concentration required to suppress shoot growth at 25 degC after 72 hr by laboratory-based agar medium bioassay
Lolium rigidum [13] = experiment: Pre-emergence herbicidal activity against Lolium rigidum seeds assessed as shoot length at 0.1 mol/l at 25 degC after 72 hr by laboratory-based agar medium bioassay relative to 1,8-Cineole; method in brief: as §2
Lolium rigidum [14] = experiment: Pre-emergence herbicidal activity against Lolium rigidum seeds assessed as shoot length at 0.1 mol/l at 25 degC after 72 hr by laboratory-based agar medium bioassay relative to control; method in brief: as §1
Lolium rigidum [15] = experiment: Pre-emergence herbicidal activity against Lolium rigidum seeds assessed as root length at 0.1 mol/l at 25 degC after 72 hr by laboratory-based agar medium bioassay relative to 1,8-Cineole; method in brief: as §2
Lolium rigidum [16] = experiment: Pre-emergence herbicidal activity against Lolium rigidum seeds assessed as root length at 0.1 mol/l at 25 degC after 72 hr by laboratory-based agar medium bioassay relative to control; method in brief: as §1
Lolium rigidum [17] = experiment: Pre-emergence herbicidal activity against Lolium rigidum seeds assessed as seed germination at 0.1 mol/l at 25 degC after 72 hr by laboratory-based agar medium bioassay relative to control; method in brief: as §1
Lolium rigidum [18] = experiment: Pre-emergence herbicidal activity against Lolium rigidum seeds assessed as seed germination at 0.1 mol/l at 25 degC after 72 hr by laboratory-based agar medium bioassay relative to 1,8-Cineole; method in brief: as §2

## CC(C)[C@]12CC[C@@](C)(O1)[C@H](OC(=O)CC(C)(C)C)C2 (racemic) [2-exo-t-butylacetoxy-1,4-cineole]
Radish [1]
  Activity: 0.01 mol/L
Radish [2]
  Activity: 42.9%
Radish [3]
  Activity: 71.2%
Lolium rigidum [4]
  Activity: 0.1 mol/L
Radish [5]
  Ratio: 0.9
Radish [6]
  Activity: 55.8%
Radish [7]
  Activity: 0.1 mol/L
Radish [8]
  Ratio: 0.7
Radish [9]
  Activity: 0.01 mol/L
Lolium rigidum [10]
  Activity: 0.01 mol/L
Radish [11]
  Ratio: 0.8
Lolium rigidum [12]
  Activity: 0.1 mol/L

## CC1(C)O[C@]2(C)CC[C@@H]1[C@@H](OC(=O)c1ccccc1)C2 (racemic) [3-exo-benzoxy-1,8-cineole]
Lolium rigidum [13]
  Ratio: 0.7
Radish [1]
  Activity: 0.1 mol/L
Radish [2]
  Activity: 98%
Lolium rigidum [14]
  Activity: 41.6%
Radish [3]
  Activity: 61%
Lolium rigidum [15]
  Ratio: 2.1
Lolium rigidum [4]
  Activity: 0.1 mol/L
Radish [5]
  Ratio: 1.1
Radish [6]
  Activity: 42.4%
Radish [7]
  Activity: 1 mol/L
Lolium rigidum [16]
  Activity: 10.9%
Radish [8]
  Ratio: 0.8
Lolium rigidum [17]
  Activity: 82.2%
Radish [9]
  Activity: 0.01 mol/L
Lolium rigidum [10]
  Activity: 0.01 mol/L
Lolium rigidum [18]
  Ratio: 0.4
Radish [11]
  Ratio: 0.3
Lolium rigidum [12]
  Activity: 0.1 mol/L

## CCCCCC(=O)O [HEXANOATE]
Lolium rigidum [13]
  inhibition: Active
Radish [1]
  Activity: 0.1 mol/L
Radish [2]
  Activity: 0%
Lolium rigidum [14]
  Activity: 0%
Radish [3]
  Activity: 0%
Lolium rigidum [15]
  inhibition: Active
Lolium rigidum [4]
  Activity: 0.01 mol/L
Radish [5]
  inhibition: Active
Radish [6]
  Activity: 0%
Radish [7]
  Activity: 0.1 mol/L
Lolium rigidum [16]
  Activity: 0%
Radish [8]
  inhibition: Active
Lolium rigidum [17]
  Activity: 0%
Radish [9]
  Activity: 0.001 mol/L
Lolium rigidum [10]
  Activity: 0.0001 mol/L
Lolium rigidum [18]
  inhibition: Active
Radish [11]
  inhibition: Active
Lolium rigidum [12]
  Activity: 0.0001 mol/L

## CC(=O)O [ACETIC ACID]
Lolium rigidum [13]
  inhibition: Active
Radish [1]
  Activity: 0.1 mol/L
Radish [2]
  Activity: 0%
Lolium rigidum [14]
  Activity: 0%
Radish [3]
  Activity: 0%
Lolium rigidum [15]
  inhibition: Active
Lolium rigidum [4]
  Activity: 0.1 mol/L
Radish [5]
  inhibition: Active
Radish [6]
  Activity: 0%
Radish [7]
  Activity: 0.1 mol/L
Lolium rigidum [16]
  Activity: 0%
Radish [8]
  inhibition: Active
Lolium rigidum [17]
  Activity: 0%
Radish [9]
  Activity: 0.1 mol/L
Lolium rigidum [10]
  Activity: 0.01 mol/L
Lolium rigidum [18]
  inhibition: Active
Radish [11]
  inhibition: Active
Lolium rigidum [12]
  Activity: 0.01 mol/L

## O=C(O)c1ccccc1 [BENZOIC ACID]
Lolium rigidum [13]
  inhibition: Active
Radish [1]
  Activity: 0.01 mol/L
Radish [2]
  Activity: 0%
Lolium rigidum [14]
  Activity: 0%
Radish [3]
  Activity: 0%
Lolium rigidum [15]
  inhibition: Active
Lolium rigidum [4]
  Activity: 0.01 mol/L
Radish [5]
  inhibition: Active
Radish [6]
  Activity: 0%
Radish [7]
  Activity: 0.1 mol/L
Lolium rigidum [16]
  Activity: 0%
Radish [8]
  inhibition: Active
Lolium rigidum [17]
  Activity: 0%
Radish [9]
  Activity: 0.01 mol/L
Lolium rigidum [10]
  Activity: 0.0001 mol/L
Lolium rigidum [18]
  inhibition: Active
Radish [11]
  inhibition: Active
Lolium rigidum [12]
  Activity: 0.0001 mol/L

## CCCC(=O)O[C@@H]1C[C@@]2(C(C)C)CC[C@@]1(C)O2 (racemic) [2-exo-butoxy-1,4-cineole]
Radish [5]
  inhibition: Active
Radish [8]
  inhibition: Active
Radish [11]
  inhibition: Active

## CC(C)(C)CC(=O)O [T-BUTYLACETIC ACID]
Lolium rigidum [13]
  inhibition: Active
Radish [1]
  Activity: 0.1 mol/L
Radish [2]
  Activity: 0%
Lolium rigidum [14]
  Activity: 0%
Radish [3]
  Activity: 0%
Lolium rigidum [15]
  inhibition: Active
Lolium rigidum [4]
  Activity: 0.01 mol/L
Radish [5]
  inhibition: Active
Radish [6]
  Activity: 0%
Radish [7]
  Activity: 0.1 mol/L
Lolium rigidum [16]
  Activity: 0%
Radish [8]
  inhibition: Active
Lolium rigidum [17]
  Activity: 0%
Radish [9]
  Activity: 0.01 mol/L
Lolium rigidum [10]
  Activity: 0.0001 mol/L
Lolium rigidum [18]
  inhibition: Active
Radish [11]
  inhibition: Active
Lolium rigidum [12]
  Activity: 0.0001 mol/L

## CC(C)[C@]12CC[C@@](C)(O1)[C@H](O)C2 (racemic) [2-Exo-hydroxy-1,4-cineole]
Lolium rigidum [13]
  Ratio: 1.2
Radish [1]
  Activity: 0.1 mol/L
Radish [2]
  Activity: 2.6%
Lolium rigidum [14]
  Activity: 23.1%
Radish [3]
  Activity: 41.7%
Lolium rigidum [15]
  Ratio: 3.7
Lolium rigidum [4]
  Activity: 0.1 mol/L
Radish [5]
  Ratio: 1.6
Radish [6]
  Activity: 9.9%
Radish [7]
  Activity: 0.1 mol/L
Lolium rigidum [16]
  Activity: 6.1%
Radish [8]
  Ratio: 3.7
Lolium rigidum [17]
  Activity: 21.7%
Radish [9]
  Activity: 0.1 mol/L
Lolium rigidum [10]
  Activity: 0.01 mol/L
Lolium rigidum [18]
  Ratio: 1.4
Radish [11]
  Ratio: 13.1
Lolium rigidum [12]
  Activity: 0.1 mol/L

## CC1(C)O[C@]2(C)CC[C@@H]1[C@@H](O)C2 (racemic) [3-exo-hydroxy-1,8-cineole]
Lolium rigidum [13]
  Ratio: 2.8
Radish [1]
  Activity: 0.1 mol/L
Radish [2]
  Activity: 2.4%
Lolium rigidum [14]
  Activity: 10.2%
Radish [3]
  Activity: 46.5%
Lolium rigidum [15]
  Ratio: 1.3
Lolium rigidum [4]
  Activity: 0.1 mol/L
Radish [5]
  Ratio: 1.4
Radish [6]
  Activity: 26.8%
Radish [7]
  Activity: 0.1 mol/L
Lolium rigidum [16]
  Activity: 16.6%
Radish [8]
  Ratio: 1.4
Lolium rigidum [17]
  Activity: 2.6%
Radish [9]
  Activity: 0.01 mol/L
Lolium rigidum [10]
  Activity: 0.1 mol/L
Lolium rigidum [18]
  Ratio: 11.6
Radish [11]
  Ratio: 14.2
Lolium rigidum [12]
  Activity: 0.01 mol/L

## CC(=O)O[C@@H]1C[C@@]2(C(C)C)CC[C@@]1(C)O2 (racemic) [2-exo-acetoxy-1,4-cineole]
Lolium rigidum [13]
  inhibition: Active
Radish [1]
  Activity: 0.01 mol/L
Radish [2]
  Activity: 4.5%
Lolium rigidum [14]
  Activity: 0%
Radish [3]
  Activity: 0%
Lolium rigidum [15]
  inhibition: Active
Lolium rigidum [4]
  Activity: 0.1 mol/L
Radish [5]
  inhibition: Active
Radish [6]
  Activity: 2.7%
Radish [7]
  Activity: 0.01 mol/L
Lolium rigidum [16]
  Activity: 0%
Radish [8]
  Ratio: 3.5
Lolium rigidum [17]
  Activity: 0%
Radish [9]
  Activity: 0.01 mol/L
Lolium rigidum [10]
  Activity: 0.01 mol/L
Lolium rigidum [18]
  inhibition: Active
Radish [11]
  Ratio: 7.5
Lolium rigidum [12]
  Activity: 0.01 mol/L

## CC(=O)O[C@H]1C[C@@]2(C)CC[C@H]1C(C)(C)O2 (racemic) [3-Exo-acetoxy-1,8-cineole]
Lolium rigidum [13]
  Ratio: 1.3
Radish [1]
  Activity: 1 mol/L
Radish [2]
  Activity: 18.9%
Lolium rigidum [14]
  Activity: 21.3%
Radish [3]
  Activity: 64.3%
Lolium rigidum [15]
  Ratio: 2.9
Lolium rigidum [4]
  Activity: 0.1 mol/L
Radish [5]
  Ratio: 1
Radish [6]
  Activity: 29.2%
Radish [7]
  Activity: 0.01 mol/L
Lolium rigidum [16]
  Activity: 7.6%
Radish [8]
  Ratio: 1.3
Lolium rigidum [17]
  Activity: 34.1%
Radish [9]
  Activity: 0.01 mol/L
Lolium rigidum [10]
  Activity: 0.1 mol/L
Lolium rigidum [18]
  Ratio: 0.9
Radish [11]
  Ratio: 1.8
Lolium rigidum [12]
  Activity: 0.1 mol/L

## CC1(C)OC2(C)CC[C@H]1C[C@H]2O (single isomer, unassigned) [2-endo-hydroxy-1,8-cineole]
Lolium rigidum [13]
  Ratio: 1.8
Radish [1]
  Activity: 0.1 mol/L
Radish [2]
  Activity: 2.6%
Lolium rigidum [14]
  Activity: 15.4%
Radish [3]
  Activity: 0%
Lolium rigidum [15]
  Ratio: 0.6
Lolium rigidum [4]
  Activity: 0.1 mol/L
Radish [5]
  inhibition: Active
Radish [6]
  Activity: 6.8%
Radish [7]
  Activity: 0.01 mol/L
Lolium rigidum [16]
  Activity: 39.5%
Radish [8]
  Ratio: 5.5
Lolium rigidum [17]
  Activity: 51.5%
Radish [9]
  Activity: 0.01 mol/L
Lolium rigidum [10]
  Activity: 0.1 mol/L
Lolium rigidum [18]
  Ratio: 0.6
Radish [11]
  Ratio: 13.1
Lolium rigidum [12]
  Activity: 0.01 mol/L

## CCCC(=O)O [BUTYRIC ACID]
Lolium rigidum [13]
  inhibition: Active
Radish [1]
  Activity: 0.01 mol/L
Radish [2]
  Activity: 0%
Lolium rigidum [14]
  Activity: 0%
Radish [3]
  Activity: 0%
Lolium rigidum [15]
  inhibition: Active
Lolium rigidum [4]
  Activity: 0.01 mol/L
Radish [5]
  inhibition: Active
Radish [6]
  Activity: 0%
Radish [7]
  Activity: 0.1 mol/L
Lolium rigidum [16]
  Activity: 0%
Radish [8]
  inhibition: Active
Lolium rigidum [17]
  Activity: 0%
Radish [9]
  Activity: 0.01 mol/L
Lolium rigidum [10]
  Activity: 0.01 mol/L
Lolium rigidum [18]
  inhibition: Active
Radish [11]
  inhibition: Active
Lolium rigidum [12]
  Activity: 0.1 mol/L
